# MC4R antag cAMP: human MC4R antagonism in cAMP assay | 360,000 tested, 0.48% active | P32245 | AID 540295 | inhibition, % at 6.5 µM | MC4R-expressing cells, MTII-stimulated cAMP, LANCE TR-FRET;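 active means inhibition above its plate's cutoff, the mean of tested wells on that plate plus 3 SD, cut at about 29% in these data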;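 further: 0% = Melanotan II alone and 100% = Melanotan II plus saturating MCL0020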
# Target sequence (P32245 whole entry, looked up): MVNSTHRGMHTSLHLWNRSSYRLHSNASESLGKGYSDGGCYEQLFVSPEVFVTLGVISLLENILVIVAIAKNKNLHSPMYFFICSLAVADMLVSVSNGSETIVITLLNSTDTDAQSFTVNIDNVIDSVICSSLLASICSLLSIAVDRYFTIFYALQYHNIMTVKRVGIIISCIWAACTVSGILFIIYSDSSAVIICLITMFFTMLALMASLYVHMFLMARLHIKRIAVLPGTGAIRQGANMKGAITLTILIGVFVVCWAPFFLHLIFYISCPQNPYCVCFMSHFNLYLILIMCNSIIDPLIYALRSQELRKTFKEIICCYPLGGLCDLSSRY
#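 Material: human MC4R-expressing U2OS cells. Probe or stimulus: Melanotan II challenge. Dosing: 6.5 µM single dose. Times: 30-min compound, 1-h challenge, 1-h detection, room temperature. Technique: TR-FRET with Eu-cAMP and labeled anti-cAMP, 671 nm. Replication: singlicate.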
# HTR2A ag: activates the mouse 5-HT2A serotonin receptor; CHO-K1 mHTR2A beta-arrestin complementation, luminescence; percent of 30 µM serotonin response; AID 624169; activation, % at 7.6 µM; P35363; 360,000 tested, 0.66% active;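 active means activation above a run cutoff, the mean activation of all tested compounds plus 3 SD, cut at about 14% in these data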;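 further: 0% = plate median of compound wells and 100% = 30 µM serotonin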
# TAAR1 antagonist: antagonists of human TAAR1. Q96RJ0. CHO RD-HGA16 TAAR1, Fluo-8 calcium fluorescence, antagonist. inhibition, % at 3 µM. 360,000 tested, 1.5% active. AID 624466;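 active means inhibition above a per-plate cutoff, the mean inhibition of test compounds on that plate plus 3 SD, cut at about 49% in these data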;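 further: 0% = DMSO plus EC80 beta-PEA response and 100% = DMSO alone without agonist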
#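 test system = CHO RD-HGA16 cells bearing hTAAR1 | replication = singlicate | controls = DMSO-only wells and EC80 β-PEA-stimulated wells | reagent = EC80 β-phenethylamine stimulus | read-out basis = percent inhibition of PEA-evoked calcium signal, max/basal emission ratio | schedule = seeding 17-24 h prior, 75-min 37 °C, 30-min RT dye loading | signal = kinetic Fluo-8 calcium fluorescence measurement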
# MC4R barr agon: agonists of human melanocortin 4 receptor (MC4R) beta-arrestin. U2OS MC4R beta-arrestin complementation, luminescence; percent of melanotan II response, DMSO zero. 360,000 tested, 0.98% active. activation, % at 8.9 µM. P32245;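 active means activation above a per-plate cutoff, the mean activation of sample wells on that plate plus 3 SD, cut at about 8% in these data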
# B2AR ag: human beta-2 adrenergic receptor agonism by FAP; 340,000 tested, 0.43% active; P07550; Am2.2-beta2AR cells, FAP receptor internalization, flow cytometry; response, % (test concentration not listed);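 active means response above a set limit, near 3 SD of response in nonfluorescent compounds, cut at about 42% in these data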
# Target sequence (P07550 whole entry, looked up): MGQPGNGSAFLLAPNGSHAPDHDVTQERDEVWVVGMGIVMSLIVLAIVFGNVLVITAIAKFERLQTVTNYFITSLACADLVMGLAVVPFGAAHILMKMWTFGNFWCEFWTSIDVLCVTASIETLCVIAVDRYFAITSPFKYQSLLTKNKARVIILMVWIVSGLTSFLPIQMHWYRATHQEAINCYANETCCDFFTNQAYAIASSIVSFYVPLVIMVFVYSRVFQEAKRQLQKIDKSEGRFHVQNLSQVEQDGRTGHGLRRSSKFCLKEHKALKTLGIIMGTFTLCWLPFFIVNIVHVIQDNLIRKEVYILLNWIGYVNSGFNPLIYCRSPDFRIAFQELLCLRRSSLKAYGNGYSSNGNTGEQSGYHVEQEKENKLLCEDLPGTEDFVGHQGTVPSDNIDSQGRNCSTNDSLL
# TAAR1 agonist: agonists of human TAAR1; CHO RD-HGA16 TAAR1, Fluo-8 calcium fluorescence; vehicle wells 0%, saturating PEA agonist 100%; activation, % at 3 µM; 360,000 tested, 0.99% active; AID 624467;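 active means activation above the mean activation of all test compounds in the run plus 3 SD, cut at about 38% in these data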
#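 Benchmarks: low control DMSO, high control PEA (EC100); System: CHO RD-HGA16 cells carrying human TAAR1 plus Gα16; Detection: Fluo-8 fluorescence, 5 s baseline then 140 s kinetic read; Schedule: 17-24 h plating, Fluo-8 75 min 37 °C, 30 min RT; Read-out basis: % activation from peak over basal fluorescence ratio, DMSO-to-PEA scaled.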
# U2OS cAMP counter: counter-screen for MC4R antagonists: nonselective cAMP signaling inhibitors; shares compounds with MC4R antag cAMP; parental U2OS, forskolin cAMP, LANCE TR-FRET; inhibition, % at 6.5 µM; 1,600 tested, 26% active;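 active means mean inhibition over triplicates above the low-control well mean plus 3 SD, set per campaign, cut at about 13% in these data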;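 further: signal is single emission at 671 nm which falls as cellular cAMP rises; 0% = forskolin-stimulated wells and 100% = buffer without forskolin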
# MC4R antag conf: human MC4R cAMP antagonism confirmation; AID 602195; 1,600 tested, 27% active; shares compounds with MC4R antag cAMP; MC4R-expressing cells, MTII-stimulated cAMP, TR-FRET; inhibition, % at 6.5 µM; in the data active means inhibition above about 29%;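 further: 0% = agonist stimulated wells alone and 100% = agonist stimulated wells plus saturating reference antagonist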
# * = called active by the depositor; · = not tested or not shown; + = active, no number. The list is not random: actives were taken first. Their share in the collection is about 4.3%.
SMILES,MC4R antag cAMP,HTR2A ag,TAAR1 antagonist,MC4R barr agon,B2AR ag,TAAR1 agonist,U2OS cAMP counter,MC4R antag conf
Cc1ccccc1-n1c(SCC(=O)Nc2c(C)cccc2C)nc(O)cc1=O,33.5*,1.4,-4.8,1.8,0.3,5.5,4.1,-7.9
Cc1ccc2c(c1)C(=O)N1[C@H]3c4ccccc4OC[C@@H]3[C@H](c3ccccc3)[C@]1(C)C(=O)N2,2.0,-1.0,·,0.8,5.7,·,·,·
COc1ccc(OCc2cc(/C=N\NC(=O)c3ccccc3)ccc2OC)cc1,-9.8,-0.8,20.2,-2.1,2.2,-0.9,·,·
CNC(C)c1ccc(S(N)(=O)=O)cc1 (centres undefined),37.8*,3.2,5.7,-0.7,3.1,4.1,-3.4,1.7
Cc1cc(-c2ccc(Cl)cc2)oc(=O)c1NC(=O)c1ccccc1,-0.3,1.2,16.4,0.3,-3.9,16.7,·,·
O=C(O)C1C2CCC(C2)C1C(=O)Nc1cccc([N+](=O)[O-])c1 (centres undefined),29.0*,1.6,-20.9,-2.2,-2.0,8.2,-7.5,-19.9
Cc1ccc2nc(N3C(=O)C(O)=C(C(=O)c4ccc(C)o4)C3c3cccc(O)c3)sc2c1 (centres undefined),31.4*,-4.2,1.1,0.3,6.2,6.0,1.8,13.3
O=C(Nc1ccc(F)cc1F)c1csc(-c2ccncc2)n1,20.1,-0.1,1.1,1.6,-0.2,-1.9,·,·
CN(CC(=O)NCCc1ccc(F)cc1)Cc1ccc(Br)cc1,18.2,-14.3,1.5,3.1,-1.9,-5.1,·,·
O=C(CNS(=O)(=O)c1ccc2ccccc2c1)OCC(=O)c1ccc(Br)s1,46.9*,-3.1,21.6,5.3,0.8,1.7,23.4*,42.6*
O=S1(=O)CC(N2CC=CC2)CN1Cc1cn(Cc2cccc(C(F)(F)F)c2)nn1 (centres undefined),·,1.4,-12.6,·,·,2.7,·,·
Cc1cccc(OCC(=O)Nc2ccc3c(c2)nc(CN2CCCCC2)n3C)c1,32.1*,-7.0,-6.5,0.8,7.0,4.0,-1.2,-16.0
Cc1cc(O)cc(=O)n1-c1ccc(Cl)c(C(F)(F)F)c1,·,·,2.2,·,·,0.9,·,·
COC(=O)c1ccc(NC(=O)c2ccc(NS(=O)(=O)c3cccc4cccnc34)cc2)cc1,29.7*,-4.4,·,2.4,5.3,·,-0.7,2.5
Cc1ccccc1CS(=O)(=O)c1ncc(Cl)c(C(=O)Nc2ccc(F)cc2)n1,42.0*,-9.2,12.1,-3.4,28.5,1.1,29.3*,26.2
O=C(Nc1nc2ccccc2[nH]1)c1cccc(Cl)c1,10.7,5.4,3.6,-0.5,-2.8,0.1,·,·
CCOc1ccc(C2C(C(=O)c3ccc(C)o3)=C(O)C(=O)N2c2nc(C)c(C(=O)OC)s2)cc1 (centres undefined),+,9.9,-39.6,1.0,14.3,5.3,74.5*,143.4*
CN(CC(=O)NCCCc1ccccc1)Cc1ccc(Br)cc1,30.1*,-16.4,-5.2,5.3,0.8,-2.4,-3.0,-1.0
O=C(COC(=O)/C=C/c1ccco1)Nc1ncc(Cl)cc1Cl,30.8*,2.3,-6.1,-0.6,2.4,7.0,-4.1,-17.7
C[C@@H]1CN([C@H](C)CO)C(=O)CCCn2nncc2CO[C@H]1CN(C)Cc1ccc(C(F)(F)F)cc1,31.3*,-1.1,9.2,1.0,·,1.6,-1.5,-9.7
CC(C)CCOc1ccc(C(=O)NN2C(=O)NC3(CCCCC3)C2=O)cc1,-0.1,-4.5,14.5,-2.8,3.5,3.9,·,·
CC1(C)CC(=O)C2=C(C1)OC1=C(C(=O)CC(C)(C)C1)C2c1ccc(O)cc1O,74.4*,0.4,13.4,-3.6,92.5*,9.2,50.1*,52.5*
COc1ccc(C2/C=C\CN(C(=O)C3CC3)CC(=O)N2Cc2ccc(F)cc2)cc1 (centres undefined),-0.1,-0.9,7.1,-1.3,1.9,5.4,·,·
COc1ccc(C(C(=O)NC2CCCCC2)N(Cc2cccnc2)C(=O)c2snc(C(N)=O)c2N)cc1 (centres undefined),30.5*,1.1,9.8,-1.9,-15.1,2.0,-5.5,-12.0
COc1ccc(NC(=O)C(=O)NCC(c2ccco2)N2CCc3ccccc32)cc1 (centres undefined),-22.7,6.3,·,-2.2,-4.7,·,·,·
SMILES,MC4R antag cAMP,HTR2A ag,TAAR1 antagonist,MC4R barr agon,B2AR ag,TAAR1 agonist,U2OS cAMP counter,MC4R antag conf
Cc1cc(C)c2nc(-c3ccncc3)cc(C(=O)N3CCN(Cc4ccccc4Cl)CC3)c2c1,14.9,-3.3,27.2,-2.9,21.3,1.1,·,·
O=C(COC(=O)CNC(=O)c1cccc([N+](=O)[O-])c1)Nc1nc2ccccc2s1,31.1*,1.4,3.2,-1.5,3.8,10.4,7.2,12.7
OC(COc1ccccc1)CN1CCOCC1 (centres undefined),29.8*,0.5,-5.9,-1.2,5.2,-1.3,-0.1,1.9
Cc1cc(NC(=O)C(C)SCC(=O)OCc2ccc(Cl)cc2Cl)no1 (centres undefined),24.7,-1.6,-14.1,3.3,-2.7,6.5,·,·
CC1CC(NC(=O)c2c(O)nc3sccn3c2=O)CC(C)(C)C1 (centres undefined),9.6,9.5,-28.4,1.5,3.7,-1.1,·,·
CC(=O)Nc1ccc(-c2csc(NC(=O)C3CC(=O)N(c4ccc5c(c4)OCCO5)C3)n2)cc1 (centres undefined),34.6*,0.2,-3.1,1.0,1.6,2.0,2.1,0.8
COc1ccc(-c2cnc3nc[nH]c(=O)c3n2)cc1,29.0*,-1.7,-1.7,1.5,-7.5,4.6,-1.7,-1.7
S=c1[nH]ncn2c1cc1oc3ccccc3c12,33.6*,10.0,-16.1,-1.8,0.5,1.0,22.3*,41.1*
C[C@H]1CCCCO[C@@H](CN(C)C(=O)NC2CCCCC2)[C@@H](C)CN([C@@H](C)CO)C(=O)c2cc(NC(=O)Cc3ccccc3)ccc2O1,26.9,-3.0,-27.6,0.9,·,-0.9,·,·
CC(C)C[C@H]1CN(CCCC[C@H]2CNC(=O)C(=O)N2CCc2ccccc2)C(=O)C(=O)N1Cc1ccccc1,·,5.4,8.8,·,·,1.8,·,·
O=C1NC(=O)C(Cc2ccc(O)cc2)N1 (centres undefined),6.8,-2.6,0.0,-0.9,-7.3,0.6,·,·
CCc1ccccc1N(CC(=O)NCc1ccco1)C(=O)CCC(=O)Nc1ccccn1,30.9*,2.1,-1.6,4.1,-8.8,2.4,-1.7,-12.2
COc1ccc(CCN2C(=O)CC(N3CCN(S(=O)(=O)c4ccccc4)CC3)C2=O)cc1OC (centres undefined),33.5*,1.0,15.9,-1.0,2.7,5.0,-0.9,-8.5
COc1ccc(N2CCN(Cc3nc(N)nc(N4CCCc5ccccc54)n3)CC2)cc1,4.5,9.3,-6.8,-1.0,32.0,1.4,·,·
